Inhibition and IC50 data for 22 molecules are collected here from ChEMBL document CHEMBL1268833, “Molecular docking and structure-activity relationship studies on benzothiazole based non-peptidic BACE-1 inhibitors” (Bioorg Med Chem Lett, 2010).

pIC50: −log10 of the molar value.

The target of assay [1] is T1, Beta-secretase 1 (Homo sapiens, UniProt P56817). Description: Inhibition of human BACE1 at 50 uM by FRET assay. An outline of the steps: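 FRET assay kit for BACE-1 activity, run per a previously described protocol; each compound was tested at 50 µM as the initial screening concentration; percent inhibition is given as the mean of duplicate measurements.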
T1 sequence (P56817 whole entry): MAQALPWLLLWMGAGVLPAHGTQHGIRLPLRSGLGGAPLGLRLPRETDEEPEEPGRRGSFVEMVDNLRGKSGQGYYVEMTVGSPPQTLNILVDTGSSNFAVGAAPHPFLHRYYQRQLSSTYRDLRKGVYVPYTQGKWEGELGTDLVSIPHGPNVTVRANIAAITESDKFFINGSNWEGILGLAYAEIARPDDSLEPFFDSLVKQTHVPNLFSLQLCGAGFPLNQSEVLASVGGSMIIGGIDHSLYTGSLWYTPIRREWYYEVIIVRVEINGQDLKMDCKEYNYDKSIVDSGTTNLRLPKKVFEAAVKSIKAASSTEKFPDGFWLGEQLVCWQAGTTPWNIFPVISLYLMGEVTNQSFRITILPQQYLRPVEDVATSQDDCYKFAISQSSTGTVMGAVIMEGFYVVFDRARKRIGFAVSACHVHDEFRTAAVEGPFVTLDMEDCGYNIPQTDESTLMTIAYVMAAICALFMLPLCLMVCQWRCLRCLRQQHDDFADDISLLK
The target of assay [2] is T1, Beta-secretase 1. In words: Inhibition of human BACE1 by FRET assay. The method in brief:
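IC50 values were measured against BACE-1 with a FRET assay kit following an earlier-described protocol; values are means of duplicate measurements.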

For `O=C(CSc1nc2ccc(Nc3nc(N4CCOCC4)nc(N4CCOCC4)n3)cc2s1)NCCOc1ccccc1`, the inhibition in assay [1] came out at 0%.
As for `O=C(CSc1nc2ccc(Nc3nc(N4CCOCC4)nc(N4CCOCC4)n3)cc2s1)Nc1ccccc1Cl`, in assay [2], the pIC50 is 4.30. The same molecule returned an inhibition in assay [1] of 50%.
For the molecule `O=C(CSc1nc2ccc(Nc3nc(N4CCOCC4)nc(N4CCOCC4)n3)cc2s1)N1CCOCC1`, the inhibition in assay [1] amounted to 16%.
For the molecule `Cc1cc(C)c(NC(=O)CSc2nc3ccc(Nc4nc(N5CCOCC5)nc(N5CCOCC5)n4)cc3s2)c(C)c1`, the pIC50 in assay [2] was less than 4.30. In assay [1], this molecule gave an inhibition of 82%.
Molecule `O=C(CSc1nc2ccc(Nc3nc(N4CCOCC4)nc(N4CCOCC4)n3)cc2s1)Nc1cccc(C(F)(F)F)c1` had an inhibition in assay [1] of 0%.
`O=C(CSc1nc2ccc(Nc3nc(N4CCCC4)nc(N4CCCC4)n3)cc2s1)Nc1ccccc1` gave a pIC50 in assay [2] of 6.92. In addition, the inhibition in assay [1] was 100%.
The corresponding values for `O=C(CSc1nc2ccc(Nc3nc(N4CCCC4)nc(N4CCCC4)n3)cc2s1)NCCOc1ccccc1` are 5.52 and 88%.
In the same order, the values of `CCOc1ccc(NC(=O)CSc2nc3ccc(Nc4nc(N5CCCCC5)nc(N5CCCCC5)n4)cc3s2)cc1` are 4.76 and 77%.
In assay [1], `Cc1ccc(CNC(=O)CSc2nc3ccc(Nc4nc(N5CCOCC5)nc(N5CCOCC5)n4)cc3s2)cc1` gave an inhibition of 0%.
`O=C(CSc1nc2ccc(Nc3nc(N4CCCC4)nc(N4CCCC4)n3)cc2s1)NCc1ccccc1` gave a pIC50 in assay [2] of 5.77. The inhibition in assay [1] is 83%.
In the same order, the values of `O=C(CSc1nc2ccc(Nc3nc(N4CCOCC4)nc(N4CCOCC4)n3)cc2s1)N1c2ccccc2CCc2ccccc21` are 4.83 and 100%.
In the same order, the values of `COc1ccc(OC)c(NC(=O)CSc2nc3ccc(Nc4nc(N5CCCCC5)nc(N5CCCCC5)n4)cc3s2)c1` are 4.74 and 73%.
The corresponding values for `Cc1cccc(NC(=O)CSc2nc3ccc(Nc4nc(N5CCCC5)nc(N5CCCC5)n4)cc3s2)c1C` are 5.55 and 100%.
`CCOC(=O)CSc1nc2ccc(Nc3nc(N4CCCC4)nc(N4CCCC4)n3)cc2s1`: the pIC50 in assay [2] was 5.75. Besides, in assay [1], the inhibition stood at 100%.
In the same order, the values of `O=C(CSc1nc2ccc(Nc3nc(N4CCOCC4)nc(N4CCOCC4)n3)cc2s1)NCc1ccccc1` are 4.30 and 50%.
In the same order, the values of `O=C(CSc1nc2ccc(Nc3nc(N4CCCCC4)nc(N4CCCCC4)n3)cc2s1)Nc1ccccc1` are less than 4.30 and 58%.
In turn, `Cc1ccccc1NC(=O)CSc1nc2ccc(Nc3nc(N4CCOCC4)nc(N4CCOCC4)n3)cc2s1` displayed an inhibition in assay [1] of 0.5%.
`O=C(CSc1nc2ccc(Nc3nc(N4CCCC4)nc(N4CCCC4)n3)cc2s1)NCc1ccco1` showed a pIC50 in assay [2] of 6.16. The inhibition in assay [1] is 87%.
The corresponding values for `O=C(CSc1nc2ccc(Nc3nc(N4CCCCC4)nc(N4CCCCC4)n3)cc2s1)c1ccc(F)cc1` are 4.70 and 80%.
Molecule `CCOC(=O)CSc1nc2ccc(Nc3nc(N4CCOCC4)nc(N4CCOCC4)n3)cc2s1` registered an inhibition in assay [1] of 42%.
Consider `O=C(CSc1nc2ccc(Nc3nc(N4CCCC4)nc(N4CCCC4)n3)cc2s1)c1ccccc1`, for which the negative-log IC50 (pIC50) in assay [2] was 4.70. The molecule also registered an inhibition in assay [1] of 93%.
`CCOc1ccc(NC(=O)CSc2nc3ccc(Nc4nc(N5CCOCC5)nc(N5CCOCC5)n4)cc3s2)cc1`: the pIC50 in assay [2] is less than 4.30. The molecule further returned an inhibition in assay [1] of 100%.

As a reminder, the inhibition is the share of the control response that was lost under treatment. A higher inhibition goes with a strong effect. For orientation: pIC50 means −log10 of the IC50, conventionally taken in molar units.
